# Screening data as filed in PubChem.
# Hits are enriched below; roughly 3% of the tested compounds scored in any of these assays.
# SENP6 inh: SENP6 protease inhibition; Q9GZR1; Recombinant SENP6 catalytic domain, aminoluciferin luminescence; inhibition, % at 10 µM; hit rate 1.8% among 330,000; AID 2599;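 active = inhibition above about 50% at the single tested dose, limit read from the data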
# UBC13 inh: inhibitors of human UBC13 polyubiquitin chain formation; inhibition, % at 20 µM; hit rate 0.47% among 330,000; TR-FRET; in the data active = inhibition above about 45%, passing the limit was not always enough
# Target sequence (P61088 whole entry, looked up): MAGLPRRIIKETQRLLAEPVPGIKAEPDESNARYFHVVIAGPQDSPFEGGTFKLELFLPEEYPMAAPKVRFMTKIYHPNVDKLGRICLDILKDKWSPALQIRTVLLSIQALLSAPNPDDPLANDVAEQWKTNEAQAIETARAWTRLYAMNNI
# SENP8 block-1: inhibitors of human SENP8 protease; Q96LD8; purified SENP8, Z-RLRGG-aminoluciferin cleavage, luminescence; inhibition, % at 10 µM; hit rate 1.2% among 330,000; AID 2540; in the data active = inhibition above about 50%
# Target sequence (Q96LD8 whole entry, looked up): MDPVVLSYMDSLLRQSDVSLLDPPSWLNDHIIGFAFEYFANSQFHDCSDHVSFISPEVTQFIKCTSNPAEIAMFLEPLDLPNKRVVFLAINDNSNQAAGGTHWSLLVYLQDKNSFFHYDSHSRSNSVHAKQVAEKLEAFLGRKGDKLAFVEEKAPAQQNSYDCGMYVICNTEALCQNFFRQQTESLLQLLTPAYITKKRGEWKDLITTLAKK
# SENP8 block-2: SENP8 (human) protease inhibition; inhibition, % at 20 µM; hit rate 0.64% among 360,000; recombinant SENP8, Nedd8 substrate fluorescence; Q96LD8; AID 602440; in the data active = inhibition mostly above about 40%, no sharp cut-off; inactive = mostly below about 27%
# SENP7 inh: blocks the human protease SENP7; inhibition, % at 5 µM; hit rate 1.5% among 330,000; Q9BQF6; recombinant SENP7, Z-RLRGG-aminoluciferin luminescence, 40 min;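 active = inhibition above about 50% at the single test dose, limit read from the data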
# Apaf1 inhib: human Apaf-1 inhibition; O14727; inhibition, % at 20 µM; reconstituted apoptosome caspase-3 activity, DEVD-Rh110 fluorescence; AID 489030; hit rate 0.71% among 330,000; active = inhibition of at least 40% at 20 µM
#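 System – cell-free apoptosome with Apaf-1, procaspase-3 and caspase-9 · Buffer or medium – pH 7.5 Hepes buffer with CHAPS, BSA, DTT · Also added – cytochrome c with DEVD-Rh110 · Times – 30 min compound preincubation, 50 min activation, room temperature · Technique – Rh110 fluorescence intensity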
# SENP8 conf: human SENP8 inhibition, confirmed. shares compounds with SENP7 inh. Recombinant SENP8, Z-RLRGG-aminoluciferin luminescence, 60 min. inhibition, % at 12.5 µM. hit rate 40% among 6,200;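 active = mean inhibition across replicates above about 50%, limit read from the data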
# SENP6 confirm: confirmation of human SENP6 protease inhibitors; recombinant SENP6, Z-RLRGG-aminoluciferin luminescence; inhibition, % at 12.5 µM; hit rate 58% among 6,200; AID 488915; shares compounds with SENP7 inh
# SENP7 confirm: human SENP7 inhibition, confirmed; shares compounds with SENP7 inh; recombinant SENP7, Z-RLRGG-aminoluciferin luminescence, 40 min; inhibition, % at 12.5 µM; hit rate 69% among 6,200
# Casp3 SENP sel: caspase-3 inhibition (SENP selectivity assay). purified caspase-3, Z-DEVD-aminoluciferin luminescence, 60 min. inhibition, % at 12.5 µM. AID 488918. shares compounds with SENP7 inh. hit rate 60% among 6,200;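 active = mean inhibition above about 50%, limit read from the data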
# Target sequence (P42574 28-227 limits assumed): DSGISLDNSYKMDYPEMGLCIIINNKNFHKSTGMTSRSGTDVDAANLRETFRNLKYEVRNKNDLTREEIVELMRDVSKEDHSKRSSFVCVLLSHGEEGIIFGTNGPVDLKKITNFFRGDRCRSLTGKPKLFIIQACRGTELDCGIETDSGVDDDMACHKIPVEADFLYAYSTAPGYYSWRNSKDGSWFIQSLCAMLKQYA
# Luc interf: luminescence interference (SENP counter-screen); hit rate 39% among 6,200; Pre-incubated SENP8/Z-RLRGG-aminoluciferin, luciferase luminescence interference; inhibition, % at 12.5 µM; shares compounds with SENP7 inh;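 active = mean inhibition above about 50% when retested at one dose, limit read from the data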
# Hits are given with their value; - = inactive; . = no result given.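 Rule for the calls, unless noted: active = mean inhibition above about 50% in the one-dose retest (limit read from the data); inactive = the rest.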
SMILES,SENP6 inh,UBC13 inh,SENP8 block-1,SENP8 block-2,SENP7 inh,Apaf1 inhib,SENP8 conf,SENP6 confirm,SENP7 confirm,Casp3 SENP sel,Luc interf
C#CCOCCOCCOCCNc1nc(N2CCN(C(=O)CCCCCCCCCCNC(=O)Cn3cc(C[C@@H](C)O)nn3)CC2)nc(N2CCN(C(=O)CCCCCCCCCCNC(=O)[C@H](CO)n3cc(CCCSC)nn3)CC2)n1,-,-,-,-,-,-,.,.,.,.,.
CCOC(=O)C(C)NC(=O)CCc1nnc2ccc(N3CCCCC3)nn12 (centres undefined),-,-,-,-,-,-,.,.,.,.,.
Cc1ccccc1NC(=O)Nc1ccc2c(c1)CCC2,70,-,-,-,84,-,-,-,-,-,-
COc1oc(-c2ccccc2)nc1C(F)(F)F,-,-,-,-,71,-,-,-,-,-,-
Cc1ccc(S(=O)(=O)N(C)CC(=O)N(CC(C)C)C2CCS(=O)(=O)C2)cc1 (centres undefined),-,-,-,-,-,-,.,.,.,.,.
CN(CC(=O)Nc1cccc(F)c1)C(=O)c1cc(=O)[nH]c2ccccc12,-,-,-,-,-,-,.,.,.,.,.
Cc1cccc(/C(N)=N/OC(=O)CCCc2ccccc2)c1,60,-,-,-,-,-,-,52,85,68,-
CCOc1ccc(N=Nc2ccc(O)c3ncccc23)cc1,-,-,-,-,-,-,.,.,.,.,.
N#Cc1c(N(CCO)CCO)nc(N)c2c(N)nc3c(c12)CC(=O)N3CC1CCCO1 (centres undefined),-,-,67,-,-,98,-,-,-,-,-
Cc1ccc(NC(=O)c2cnn(-c3ccccc3)c2C)cc1,66,-,-,-,67,-,67,64,89,70,-
COc1ccc(N(CC(=O)NCc2ccccc2)S(=O)(=O)c2c(C)n[nH]c2C)cc1,-,-,-,-,-,-,.,.,.,.,.
CSCCC(NC(=O)c1ccccc1)C(=O)NNC(=O)c1csc(N2CCOCC2)n1 (centres undefined),-,-,-,-,-,-,.,.,.,.,.
Cc1ccc(C2N(c3cccc(Cl)c3)C(=O)N3CCCN23)cc1 (centres undefined),-,-,-,-,-,-,.,.,.,.,.
NC(=O)c1ccsc1NC(=O)C1CCCN1S(=O)(=O)c1ccc(Cl)cc1 (centres undefined),-,-,-,-,-,-,.,.,.,.,.
COc1ncccc1-c1nnn(-c2ccc(F)cc2)n1,73,-,67,-,70,-,71,75,93,81,69
COc1ccc(C(O)c2nc(/C=C/c3ccc(C(F)(F)F)cc3)cs2)cc1 (centres undefined),.,.,.,-,.,.,.,.,.,.,.
Cc1ccc(OCC(=O)NCc2cccs2)cc1,-,-,-,-,-,-,.,.,.,.,.
COc1ccc(-c2nnc(-c3ccc(C)cc3)o2)cc1,-,-,-,-,-,-,.,.,.,.,.
N/C(=N\OC(=O)CCCc1ccccc1)c1ccccc1,-,-,-,-,-,-,.,.,.,.,.
Cc1cc(-c2ccc(C)c(S(=O)(=O)NCc3ccc(OC(C)C)cc3)c2)on1,-,-,-,-,-,-,.,.,.,.,.
O=C(Nc1ccc2c(c1)OCO2)Nc1ccc(F)cc1F,90,-,73,-,90,-,76,76,98,89,86
COc1ccc2nc(-c3ccccc3)[nH]c2c1,95,-,83,-,95,-,-,90,99,94,89
CSc1nnc(NC(=O)c2ccc(S(=O)(=O)N(C)C)cc2)s1,-,-,-,-,51.0,-,-,-,-,-,-
O=C(O)c1ccc(N/N=C/c2ccc3c(c2)OCO3)cc1,97,-,98,-,100,-,99,100,103,98,98
COc1ccc(CN2CCNC(=O)C2CC(=O)NCc2cn3ccc(C)cc3n2)c(OC)c1 (centres undefined),-,-,-,-,-,-,.,.,.,.,.
SMILES,SENP6 inh,UBC13 inh,SENP8 block-1,SENP8 block-2,SENP7 inh,Apaf1 inhib,SENP8 conf,SENP6 confirm,SENP7 confirm,Casp3 SENP sel,Luc interf
COc1ccc(OC)c2sc(N3CCc4ccccc4C3)nc12,-,-,-,-,-,-,.,.,.,.,.
COC(=O)c1sc(N)nc1CCNC(=O)OC(C)(C)C,.,.,.,-,.,.,.,.,.,.,.
COc1ccc(C(=O)Nc2ccccc2C(=O)Nc2cc(C)ccn2)cc1,63.7,-,58.3,-,-,-,-,-,-,-,-
CCOC(=O)C1CCN(C(=O)c2cccc(C(=O)N3CCC(C(=O)OCC)CC3)c2)CC1,-,-,-,-,-,-,.,.,.,.,.
Cc1cccc(Nc2nc(Cl)ncc2F)c1C,-,-,-,-,-,-,.,.,.,.,.
CCc1ccc(NC(=O)C(C)n2nc(C)c([N+](=O)[O-])c2C)cc1 (centres undefined),-,-,-,-,-,-,.,.,.,.,.
Cc1ccc(-c2cc(-c3ccccc3)no2)cc1,96.6,-,92.2,-,98.0,-,-,-,70.7,-,-
O=C(c1ccccc1)c1cc(-c2ccccc2)on1,99.4,-,97.2,-,100.5,-,-,100.9,103.8,98.7,94.5
N/C(=N\OC(=O)c1ccco1)c1ccccn1,76,-,-,-,78,-,62,62,91,92,76
O=C(CNc1cccc2ccccc12)N/N=C/C=C/c1ccco1,82,-,60,-,-,-,-,-,-,-,-
c1ccc(Nc2nnc(-c3cccnc3)s2)cc1,80,-,72,-,87,-,-,-,-,-,-
O=C(Nc1ccc(O)cc1C(=O)O)c1cccc(Br)c1,95,-,88,-,83,-,94,92,98,90,92
CCC(NC(=O)COC(=O)C1CC2CCCC(C1)C2=O)c1ccc(Br)cc1 (centres undefined),-,-,-,-,-,-,.,.,.,.,.
COc1ccc(C(=O)Nc2ccc3ncccc3c2)cc1,81.3,-,79.3,-,87.2,-,-,85.6,97.5,89.2,-
COc1ccc(-c2nnc(SCC(=O)c3cccs3)o2)cc1,-,-,-,-,56,-,-,-,83,55,-
COc1cccc(NC(=O)Nc2ccccc2SC)c1,-,-,51,-,-,-,78,72,91,71,72
O=C(NC1CCCCC1)C1c2ccccc2OCC(=O)N1CCc1ccccc1 (centres undefined),.,.,.,-,.,.,.,.,.,.,.
C#CCOCCOCCOCCNc1nc(N2CCN(C(=O)[C@H](CCCN=C(N)N)n3cc(C(N)[C@@H](C)CC)nn3)CC2)nc(N2CCN(C(=O)[C@H](CCC(=O)O)n3cc([C@@H](N)CCCCN)nn3)CC2)n1 (some centres undefined),-,-,-,-,-,-,.,.,.,.,.
CCOC(=O)C1CCN(C(=O)C(C)Oc2ccc(C(=O)c3ccccc3)cc2)CC1 (centres undefined),-,-,-,-,-,-,.,.,.,.,.
CCOC(=O)C(=NCC1CCCO1)NNc1cc(Cl)ccc1Cl (centres undefined),-,-,-,-,-,-,.,.,.,.,.
Cc1ccc(NCN2C(=O)C3C4C=CC(C4)C3C2=O)cc1 (centres undefined),-,-,-,-,-,-,.,.,.,.,.
